{"source": "ChEMBL document CHEMBL1255525", "about": "“Fluorinated 2'-hydroxychalcones as garcinol analogs with enhanced antioxidant and anticancer activities” (Bioorg Med Chem Lett, 2010)", "key": {"[1]": {"test": "Antioxidant activity against superoxide dismutase like activity after 15 mins by NBT spectrometric assay", "format": "functional", "procedure,_shortened": "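Superoxide-scavenging (SOD-like) activity by NBT method, run in triplicate. Mix of 2.1 ml 0.2 M Tris buffer and 1 ml NBT with test solution, held on ice 15 min. KO₂ (1.5 ml) then added with stirring. Absorbance at 560 nm read every 30 s over 5 min. Ascorbic acid as standard.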"}, "[2]": {"test_system": "BXPC-3", "test": "Cytotoxicity against human BxPC3 cells expressing COX2 after 24 hrs by MTT assay", "format": "functional, cell-based", "conditions": "BXPC-3, 24 h", "procedure,_shortened": "(§1)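 Cells grown at 37 °C, 5% CO₂, with penicillin (50 U/ml), streptomycin and 10% fetal calf serum; lines STR-authenticated. 3 × 10³ cells seeded per well. Compounds in DMSO added 24 h after seeding. Eight replicate wells per treatment; experiments repeated at least three times. End-point: MTT 0.5 mg/ml, 2 h at 37 °C, then DMSO 30 min at room temperature; absorbance read.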"}, "[3]": {"test_system": "BT-20", "test": "Cytotoxicity against human estrogen receptor-deficient BT20 cells after 24 hrs by MTT assay", "format": "functional, cell-based", "conditions": "BT-20, 24 h", "procedure,_shortened": "as §1"}, "[4]": {"test": "Lipophilicity, log P of the compound", "format": "physicochemical", "conditions": "octanol/water"}}}
{"smiles": "O=C(/C=C/c1ccc(F)c(F)c1)c1ccccc1O", "values": [{"measurement": "IC50", "setting": "[1]", "result": 5.68, "unit": "µM"}, {"measurement": "IC50", "setting": "[2]", "result": 26.7, "unit": "µM"}, {"measurement": "IC50", "setting": "[3]", "result": 32.8, "unit": "µM"}, {"measurement": "logP", "setting": "[4]", "result": 3.51}]}
{"smiles": "O=C(/C=C/c1ccc(O)cc1O)c1ccccc1O", "values": [{"measurement": "IC50", "setting": "[1]", "result": 6.07, "unit": "µM"}, {"measurement": "IC50", "setting": "[2]", "result": 68.6, "unit": "µM"}, {"measurement": "IC50", "setting": "[3]", "result": 52.9, "unit": "µM"}, {"measurement": "logP", "setting": "[4]", "result": 2.42}]}
{"smiles": "O=C(/C=C/c1ccc(F)cc1F)c1ccccc1O", "values": [{"measurement": "IC50", "setting": "[1]", "result": 5.27, "unit": "µM"}, {"measurement": "IC50", "setting": "[2]", "result": 18.7, "unit": "µM"}, {"measurement": "IC50", "setting": "[3]", "result": 26.4, "unit": "µM"}, {"measurement": "logP", "setting": "[4]", "result": 3.51}]}
{"smiles": "O=C(/C=C/c1ccc(O)c(O)c1O)c1ccccc1O", "values": [{"measurement": "IC50", "setting": "[1]", "result": 13.7, "unit": "µM"}, {"measurement": "IC50", "setting": "[2]", "result": 213, "unit": "µM"}, {"measurement": "IC50", "setting": "[3]", "result": 61.7, "unit": "µM"}, {"measurement": "logP", "setting": "[4]", "result": 2.03}]}
{"smiles": "O=C(/C=C/c1ccc(F)c(F)c1F)c1ccccc1O", "values": [{"measurement": "IC50", "setting": "[1]", "result": 7.31, "unit": "µM"}, {"measurement": "IC50", "setting": "[2]", "result": 34.7, "unit": "µM"}, {"measurement": "IC50", "setting": "[3]", "result": 56.6, "unit": "µM"}, {"measurement": "logP", "setting": "[4]", "result": 3.67}]}
{"smiles": "O=C(/C=C/c1ccc(O)c(O)c1)c1ccccc1O", "values": [{"measurement": "IC50", "setting": "[1]", "result": 9.23, "unit": "µM"}, {"measurement": "IC50", "setting": "[2]", "result": 78.3, "unit": "µM"}, {"measurement": "IC50", "setting": "[3]", "result": 63.9, "unit": "µM"}, {"measurement": "logP", "setting": "[4]", "result": 2.42}]}
{"smiles": "O=C1O[C@H]([C@@H](O)CO)C(O)=C1O", "note": "[ASCORBIC ACID]", "values": [{"measurement": "IC50", "setting": "[1]", "result": 5.43, "unit": "µM"}]}
{"smiles": "O=C(/C=C/c1ccccc1)c1ccccc1", "note": "[CHALCONE]", "values": [{"measurement": "logP", "setting": "[4]", "result": 3.2}]}
